In assay [1] the target is T1, Rho I189P (Bos taurus, UniProt P02699, I189P). Put plainly: Trp-based FRET assay, 11CR entry kinetics. Format: binding, bovine. The conditions noted are these: I189P vs I189, TM5 single vs TM5/I189P double mutants, kon Trp. A digest of the protocol:
(§1)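 Mutant bovine opsin is expressed in HEK293F cells, regenerated with 5 μm 11CR overnight at 4°C, then 1D4-immunopurified in DDM and C9-peptide eluted. Receptor at 0.25–0.30 μm is diluted into 1% POPC/1% CHAPS bicelles, pH 6.0, stirred in a temperature-controlled cuvette, with 11CR at 0.5–30 μm final. Trp quenching (ex 295, em 330 nm) is fitted pseudo-first-order; k2 = kobs/[retinal]. Data are mean ± STD of ≥3 trials.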

The target in the next assay is Rho A269Y (Bos taurus, UniProt P02699, A269Y). Nature of the assay: regeneration with 11CR. Format: binding, bovine. The conditions noted are these: 11CR 15 μM, over 48 h.
For the next assay, the target named is Rho F212W (Bos taurus, UniProt P02699, F212W). Put plainly: Trp-based FRET assay, 11CR entry kinetics. Format: binding, bovine. In short, it runs like this:
as §1

The target of a further assay is Rho A269W (Bos taurus, UniProt P02699, A269W). Nature of the assay: regeneration with 11CR. The format is binding, bovine. The conditions noted are these: expressed at very low level.
The next assay deals with S144-Alexa488 Rho F212A (Bos taurus, UniProt P02699, F212A/S144F). Nature of the assay: Alexa488-based FRET assay, 11CR entry kinetics. The conditions noted are these: F212A vs wt; Eyring plot. The format is binding, bovine. In short, it runs like this: (§2)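 Bovine opsin bearing S144azF is expressed in HEK293F cells with 1 mm azF for 96 h and regenerated with 11CR. It is purified by 1D4 immunopurification in DDM and labelled on resin with 50 μm Alexa488-DIBO for 18 h at 25°C. Labelled receptor (5–50 nm) sits in 1% POPC/1% CHAPS bicelles, pH 6.0, with 0.5–30 μm 11CR. Fluorescence (ex 488, em 520 nm) decay gives kobs; kon = kobs/[retinal], measured across temperatures for Eyring plots; mean ± STD.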

For assay [2], the target named is T2, Rho T94I (Bos taurus, UniProt P02699, T94I). Put plainly: Trp-based FRET assay, 11CR entry kinetics. Format: binding, bovine. A digest of the protocol:
as §1

For another assay, the target named is S144-Alexa488 Rho F208W (Bos taurus, UniProt P02699, F208W/S144F). Nature of the assay: Alexa488-based FRET assay, 11CR entry kinetics. Format: binding, bovine. Conditions: F208W vs wt; Eyring plot. In short, it runs like this: as §2
The next assay deals with opsin. Conditions: 11CR binding with opsin; ref Tian et al., 2017a; cited from earlier work.
The next assay concerns the target Rho A269F (Bos taurus, UniProt P02699, A269F). Put plainly: Trp-based FRET assay, ATR release kinetics. Format: binding, bovine. A digest of the protocol: (§3)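 ATR release runs on HEK293F-expressed, 1D4-immunopurified mutant bovine rhodopsin at 0.25–0.30 μm in 1% POPC/1% CHAPS bicelles, pH 6.0. Release is followed as recovery of Trp fluorescence (ex 295, em 330 nm), the inverse of retinal-induced quenching, integrated for 2 s every 30 s. Traces are fitted to a single exponential to give koff, reported as mean ± STD of ≥3 trials.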

The target in assay [3] is T2, Rho T94I. Put plainly: Trp-based FRET assay, ATR release kinetics. The format is binding, bovine. In short, it runs like this: as §3
The target of a further assay is Rho F212A (Bos taurus, UniProt P02699, F212A). Put plainly: Trp-based FRET assay, ATR release kinetics. Format: binding, bovine. A digest of the protocol:
as §3

For assay [4], the target named is T1, Rho I189P. Nature of the assay: Trp-based FRET assay, ATR release kinetics. Conditions: I189P vs I189, TM5 single vs TM5/I189P double mutants, koff Trp. The format is binding, bovine. In short, it runs like this:
as §3

Molecules are shown by their SMILES.

For the compound `CC1=C(/C=C/C(C)=C/C=C/C(C)=C/C=O)C(C)(C)CCC1` [11CR, 11-cis-retinal], on Rho I189P [1], the “reduction of activation free energy Δ‡Gon by I189P” value stood at 1.6 ± 0.3 kcal/mol. The figures for the “regeneration with 11CR” value at Rho A269Y and at Rho A269W were “could not be regenerated” and “failed to regenerate”, respectively. In addition, the “11CR entry kinetics normalized to the wt Rho” value at Rho F212W turned out to be 0.043 ± 0.022. For the same compound, the “reduction of activation enthalpy (Δ‡H) of 11CR entry” value on S144-Alexa488 Rho F212A worked out at 3.7 ± 1.6 kcal/mol. Also, the “11CR entry kinetics (relative to wt)” value at Rho T94I [2] is given as 0.80 ± 0.04. In addition, the “increase of activation enthalpy (Δ‡H) of 11CR entry” value on S144-Alexa488 Rho F208W worked out at 4.8 ± 3.1 kcal/mol. In the assay with opsin, the “activation barrier Δ‡Gon” value is 13.5 kcal/mol.
`CC1=C(/C=C/C(C)=C/C=C/C(C)=C/C=O)C(C)(C)CCC1` [ATR, all-trans-retinal]: the “ATR exit kinetics normalized to the wt Rho” value on Rho A269F stood at 0.91 ± 0.07; at Rho F212A, 2.82 ± 1.0. Moreover, the “ATR release kinetics (relative to wt)” value on Rho T94I [3] came to 0.17 ± 0.02. The “reduction of activation free energy Δ‡Goff by I189P” value at Rho I189P [4] turned out to be 1.6 ± 0.8 kcal/mol.
